According to ChEMBL document CHEMBL1131318, “Synthesis and evaluation of compounds that facilitate the gastrointestinal absorption of heparin” (J Med Chem, 1998):

Experiments:
[1] = HPLC capacity factor (k') (artificial membrane chromatography); format: ADME
How it was run: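 Immobilized artificial membrane (IAM) column; mobile phase 10 mM sodium phosphate pH 6.4 in 25% aqueous propylene glycol, 2 mL/min. Samples at 100 µg/mL in mobile phase, UV detection 220 nm, KI as void marker. k' of each compound divided by mean k' of a reference standard injected before and after each set of five compounds; reported as relative k' (log for comparisons).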

[2] = Mean peak APTT value was evaluated on rats by intracolonic instillation of a 25% aqueous propylene glycol solution of heparin (25 mg/kg) and compound (50 mg/kg).; format: functional, Rattus norvegicus

Structure (SMILES)	Log relative k' [1]	Mean peak APTT [2]
O=C(O)CCCCCCCNC(=O)c1cccs1	0.9	22
O=C(O)CCCCCCCNC(=O)C/C=C/c1ccccc1	0.7	73
O=C(O)CCCCCCCNC(=O)c1c(F)cccc1Cl	0.23	23
O=C(O)CCCCCCCNC(=O)c1ccccn1	-0.52	23
O=C(O)CCCCCCCNC(=O)c1cccnc1O	0.9	22
O=C(O)CCCCCNC(=O)c1ccc(Cl)cc1O	0.26	40
O=C(O)CCCCCCCNC(=O)c1ccccc1	0.09	21
O=C(O)CCCCCCCNC(=O)c1ccc(O)cc1	-0.04	27
O=C(O)CCCCCCCNC(=O)c1cc(O)cc(O)c1	-0.06	20
O=C(O)CCCCCCCNC(=O)c1ccc([N+](=O)[O-])cc1O	1.11	36
COc1ccccc1C(=O)NCCCCCCCC(=O)O	0.33	26
O=C(O)CCCCCCCNC(=O)c1ccc(I)cc1	0.97	23
O=C(O)CCCCCCCNC(=O)c1ccccc1Cl	0.18	23
Cc1ccc(C(=O)NCCCCCCCC(=O)O)c(O)c1	1.05	37
Cc1ccccc1C(=O)NCCCCCCCC(=O)O	0.45	25
O=C(O)CCCCCCCNC(=O)c1cccc(O)c1	0	23
O=C(O)CCCCCCCNC(=O)c1ccccc1F	0.11	25
O=C(O)CCCCCCCNC(=O)c1cc2ccccc2cc1O	1.7	71
O=C(O)CCCCCCCCCCCNC(=O)C/C=C/c1ccccc1	2.29	41
O=C(O)CCCCCCCNC(=O)c1cccc(I)c1	1.05	39
O=C(O)CCCCCCCNC(=O)c1cccc(O)c1O	0.46	
O=C(O)CCCCCCCNC(=O)c1ccc(Br)cc1	0.76	60
O=C(O)CCCNC(=O)c1ccccc1O	-0.41	25

Structure (SMILES)	Log relative k' [1]	Mean peak APTT [2]
O=C(O)CCCCCCCNC(=O)c1ccc(Cl)cc1O	1.43	94
O=C(O)CCCCCCCCCCCNC(=O)c1ccccc1O	2.32	44
O=C(O)CCCCCCCNC(=O)c1cc(O)ccc1O	0.51	25
O=C(O)CCCCCCCNC(=O)C1CCCN1 (stereo not given)	-0.28	25
O=C(O)CCCCCCCNC(=O)c1cc(Br)ccc1O	1.54	111
O=C(O)CCCCCCCNC(=O)c1ccc(F)cc1	0.23	31
Cc1cccc(C(=O)NCCCCCCCC(=O)O)c1O	1.23	27
O=C(O)CCCCCCCNC(=O)c1ccc(O)cc1O	0.65	37
O=C(O)CCCCCCCNC(=O)c1cc2ccccc2oc1=O	0.81	34
O=C(O)CCCCCCCNC(=O)c1c(O)cccc1O	1.12	42
O=C(O)CCCCCCCCNC(=O)C/C=C/c1ccccc1	0.69	140
O=C(O)CCCCCCCNC(=O)c1cccc(F)c1	0.29	35
O=C(O)CCCCCCCCNC(=O)c1ccccc1O	1.04	163
COc1ccc(C(=O)NCCCCCCCC(=O)O)c(O)c1	0.92	76
O=C(O)CCCCCCCNC(=O)c1ccc(Cl)c([N+](=O)[O-])c1	0.94	34
O=C(O)CCCCCCCNC(=O)c1ccccc1C(=O)O	-1	23
O=C(O)CCCCCCCCCNC(=O)c1ccccc1O	1.43	153
O=C(O)CCCCNC(=O)c1ccccc1O	-0.18	26
O=C(O)CCCCCCNC(=O)C/C=C/c1ccccc1	0.36	39
O=C(O)CCCCCCCCCCNC(=O)c1ccc2ccccc2c1O	> 2.5	26
Nc1ccccc1C(=O)NCCCCCCCC(=O)O	0.02	24
O=C(O)CCCCCCNC(=O)c1ccccc1O	0.37	56
COc1ccccc1/C=C/CC(=O)NCCCCCCCCC(=O)O	0.89	56

Structure (SMILES)	Log relative k' [1]	Mean peak APTT [2]
O=C(O)CCCCCCCNC(=O)C1CCCCC1	0.15	34
COc1cc(Cl)ccc1C(=O)NCCCCCCCC(=O)O	0.79	75
O=C(O)CCCCCCCNC(=O)c1cccnc1Cl	-0.53	30
O=C(O)CCCCCCCNC(=O)c1ccc([N+](=O)[O-])cc1	0.44	33
O=C(O)CCCCCCCNC(=O)c1ccccc1OC(F)(F)F	-0.64	23
O=C(O)CCCCCCCNC(=O)c1cc([N+](=O)[O-])ccc1Cl	0.25	23
O=C(O)CCCCCCCNC(=O)c1c(F)c(F)c(F)c(F)c1F	0.41	22
O=C(O)CCCCCCCNC(=O)c1ccccc1I	0.35	22
O=C(O)CCCCCCCNC(=O)c1ccc(Cl)cc1	0.65	37
Cc1ccc(O)c(C(=O)NCCCCCCCC(=O)O)c1	1.03	56
O=C(O)CCNC(=O)c1ccccc1O	-0.63	22
O=C(O)CCCCCNC(=O)c1ccccc1O	0.04	24
O=C(O)CCCCCCCCCCNC(=O)c1ccccc1O	1.88	51
O=C(O)CCCCCCCNC(=O)c1ccccc1Br	0.24	21
O=C(O)CCCCCCCNC(=O)c1cc(Cl)ccc1O	0.81	56
COc1ccccc1C(=O)NCCCCCC(=O)O	-0.47	27
O=C(O)CCCCCCCNC(=O)Cc1ccccc1O	0.12	21
COc1cc([N+](=O)[O-])ccc1C(=O)NCCCCCCCC(=O)O	-0.55	25
O=C(O)CCCCCCCNC(=O)c1cc(I)ccc1O	1.72	32
O=C(O)CCCCCCCNC(=O)c1ccc2ccccc2c1O	2.1	31
O=C(O)CCCCCCCNC(=O)c1ccccc1O [SALCAPROZIC ACID]	0.68	125
O=C(O)CNC(=O)c1ccccc1O [SALICYLURIC ACID]	-0.68	28
